How the values were obtained:
[1] = Cytotoxicity against human Caov3 cells after 72 hrs by MTT assay; format: functional, cell-based, Caov-3
How it was run: (§1)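 Cells kept in RPMI-1640 with 10% FBS, 2 mM L-glutamine and gentamicin; seeded at 1×10⁴ cells/well, attached overnight at 37 °C, 5% CO₂. Compounds dissolved in DMSO, diluted into FBS-free medium, tested at […], 10⁻⁵, 10⁻⁶, 10⁻⁷ M in triplicate for 72 h. MTT (5 mg/ml) added for 3 h at 37 °C, formazan dissolved in DMSO, OD read at 590 nm; viability loss versus untreated controls, IC50 read graphically; melphalan as positive control.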

[2] = system: A549; test: Cytotoxicity against human A549 cells after 72 hrs by MTT assay; format: functional, cell-based; how it was run: as §1
[3] = system: SK-OV-3; test: Cytotoxicity against human Scov3 cells after 72 hrs by MTT assay; format: functional, cell-based; how it was run: as §1
[4] = Homo sapiens, Caov-3, 72 h, read-out: IC50
[5] = Homo sapiens, A549, 72 h, read-out: IC50
[6] = Homo sapiens, SK-OV-3, 72 h, read-out: IC50

Structure (SMILES)	IC50 [1, 4] [µM]	IC50 [2, 5] [µM]	IC50 [3, 6] [µM]	IC50 ([2]; a549)	IC50 ([1]; caov-3)	IC50 ([3]; sk-ov-3)
N[C@@H](Cc1ccc(N(CCCl)CCCl)cc1)C(=O)O [MELPHALAN]	50					
CCOP(=O)(CN1C/C(=C\c2cccs2)C(=O)/C(=C/c2cccs2)C1)OCC	20	15	38			
CN1C/C(=C/c2cccs2)C(=O)/C(=C/c2cccs2)C1				Non-toxic	Non-toxic	Non-toxic
CCOP(=O)(CCCN1C/C(=C\c2cccs2)C(=O)/C(=C/c2cccs2)C1)OCC	40	30	40			
CCOP(=O)(OCC)N1C/C(=C\c2cccs2)C(=O)/C(=C/c2cccs2)C1	26	27	30			
O=C1/C(=C/c2cccs2)CN(P(=O)(Oc2ccccc2)Oc2ccccc2)C/C1=C\c1cccs1	44	35	60			
O=C1/C(=C/c2cccs2)CNC/C1=C\c1cccs1				Non-toxic	Non-toxic	Non-toxic
CN1C/C(=C\c2cccs2)C(=O)/C(=C/c2cccs2)C1		80	85		Non-toxic	
CCOP(=O)(CCN1C/C(=C\c2cccs2)C(=O)/C(=C/c2cccs2)C1)OCC	70	35	64			
